What was measured:
Format in all cases: cell-based
[1] = tested on: HT-29 cells; assay: CCK-8 anti-proliferation assay, HT-29; conditions: Homo sapiens, HT-29, 72 h, read-out: IC50 HT-29, HT-29 cells, 72 h, CCK-8
[2] = tested on: HCT-116 cells; assay: CCK-8 anti-proliferation assay, HCT-116; conditions: Homo sapiens, HCT-116, 72 h, read-out: IC50 HCT-116, HCT-116 cells, 72 h, CCK-8
Outline: (§1)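 HCT-116 and HCT-15 were grown in McCoy's 5A, and NCM-460 in RPMI 1640, each with 10% FBS and 1% penicillin-streptomycin at 37 °C, 5% CO2. Cells were seeded at 4 × 10^3 per well overnight, then exposed to graded concentrations of test compound for 72 h. Medium was replaced with fresh medium containing 10% CCK-8; A450 was read after 1 h at 37 °C. […] At least three independent experiments.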

[3] = tested on: NCM-460 cells; assay: CCK-8 cytotoxicity, normal colon cell line NCM-460; conditions: Homo sapiens, NCM460, 72 h, read-out: IC50 NCM-460, normal human colon cell line NCM-460, 72 h, CCK-8
Outline: as §1

[4] = tested on: HCT-15 cells; assay: CCK-8 anti-proliferation assay, HCT-15; conditions: Homo sapiens, HCT-15, 72 h, read-out: IC50 HCT-15, HCT-15 cells, 72 h, CCK-8
Outline: as §1

SMILES | IC50 [1] [µM] | IC50 [2] [µM] | IC50 [3] [µM] | IC50 [4] [µM]
O=c1[nH]cc(F)c(=O)[nH]1 [5-FU, 5-fluorouracil, reference compound] | 3.63 ± 0.611 | 1.38 ± 0.21 | 3.94 ± 1.41 | 13.3 ± 2.01
CC1(C)C[C@H]2[C@H]1CC[C@]1(C)CCC[C@@]2(n2cc(C(=O)NCCN)nn2)C1 [NC-14] | 45.9 ± 11.1 | – | – | –
CC1(C)C[C@H]2[C@H]1CC[C@]1(C)CCC[C@@]2(n2cc(C(=O)N3CCNCC3)nn2)C1 [NC-16] | 4.02 ± 0.14 | 17.9 ± 1.01 | 26.1 ± 3.1 | 11.7 ± 0.85
CC1(C)C[C@H]2[C@H]1CC[C@]1(C)CCC[C@@]2(n2cc(C(=O)NC3CCNCC3)nn2)C1 [NC-18] | 3.17 ± 0.24 | 14.7 ± 1.79 | 18.6 ± 4.58 | 14.9 ± 0.98
